In the library only some 7.1% were active in any assay of this set; here they are far more common.
Lung fibro prol = blocks proliferation of human lung fibroblasts. AID 719. LL 47 human lung fibroblast viability, ATP luminescence; hits give low values. viability, % at 10 µM. actives 1.1% (n = 85,000);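 active = viability at or below 50% in the single dose screen; inactive = viability above 50%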;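 note: compound exposure lasted 72 h before the ATP readout; 100% = median luminescence of untreated cell-only wells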
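Material: human LL 47 lung fibroblast cells; quantity: 1,150 cells/well; medium: IMEM plus 15% FBS; doses: 0.1% DMSO in all compound wells; timing: overnight attachment after seeding, then 72 h compound exposure at 37 °C; detection: CellTiter-Glo luminescence; measure: % viability of median cell-only signal; controls: cell-only wells, no compound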
HUVEC prolif 384 = blocks proliferation of human endothelial cells | HUVEC proliferation, CellTiter-Glo luminescence, 72 h; hits give low values | viability, % at 10 µM (by protocol) | actives 1.1% (n = 86,000) | AID 648;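 active = viability at or below 30%; inactive = viability above 30%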;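 note: 100% = median luminescence of DMSO-only cell control wells on each plate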
H69AR inhibit = growth inhibitors of human H69AR lung tumor cells. H69AR lung tumor viability, ATP luminescence, 72 h; hits give low values. viability, % at 10 µM. actives 6% (n = 85,000);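 active = viability at or below 40%; inactive = viability above 40%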;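 note: multidrug resistant small cell line overexpressing MRP-1 efflux transporter; 100% = mean luminescence of untreated control wells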
HCT116 PTEN-null = PTEN-deleted cell growth suppression; HCT116 PTEN-null viability, CellTiter-Glo, 60 h; hits give low values; viability, % at 10 µM; actives 1.2% (n = 140,000); AID 827;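 active = viability at or below a set limit, 4 SD under the median of all tested compounds, cut at about 3.7% in these data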;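 note: PTEN knockout HCT116 line with beta catenin targeted HCT116 as companion control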
bCat KO growth = beta-catenin-lacking colon tumor cell growth suppression | viability, % at 10 µM | actives 1.5% (n = 140,000) | HCT116 beta-catenin knockout viability, CellTiter-Glo, 60 h; hits give low values;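 active = viability at or under a set limit, the compound median less 4 SD, cut at about 6% in these data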;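 note: 0% = Hyamine 1622 control at 20 µM and 100% = untreated cell control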
Cav3 T inh = inhibitors of human Cav3.2 T-type calcium channel; O95180; Cav3.2-expressing cells, Fluo-4 calcium fluorescence FDSS; hits give low values; B-score at 10 µM; actives 4% (n = 100,000);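 active = single-dose well whose peak fluorescence ratio is a statistical outlier from its plate by either plate-standardised score or position-corrected B-score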
Active calls of the source: *; / = no result shown.

SMILES	Lung fibro prol	HUVEC prolif 384	H69AR inhibit	HCT116 PTEN-null	bCat KO growth	Cav3 T inh
Cc1cc(C(=O)Cn2nnc3ccccc3c2=O)c(C)n1-c1ccccc1F	73.3	78.0	102.0	59.4	60.5	-7*
C=CCn1c(SCC(=O)c2[nH]c(C)c(C(=O)OCC)c2C)nc2scc(-c3ccc(OC)c(OC)c3)c2c1=O	/	/	/	0.8*	1.0*	/
C=C(C)C1Cc2c(C)nn(-c3nc(C)cc(C)n3)c2C1 (stereo not drawn)	87.6	92.1	3.2*	67.6	68.9	-1.43
O=C1C2CC=C(Cl)CC2C(=O)N1CCC[n+]1cccc2ccccc21 (stereo not drawn)	/	/	/	92.3	96.4	/
O=c1c2ccccc2n(Cc2ccc(F)cc2)c(=O)n1C1CCCC1	107.6	96.2	38.0*	57.9	63.8	/
O=C(Nc1ccc(F)cc1)c1nsc(Cl)c1Cl	99.8	87.4	37.1*	80.7	83.5	-0.155
CCN1C(=O)/C(=c2/s/c(=C3\SC(C)=C(C)N3CC)c(=O)n2CC)N(c2ccccc2)C1=S	100.2	91.1	78.8	/	/	/
CCOc1ccc(S(=O)(=O)N2c3ccccc3CC2C)cc1 (stereo not drawn)	51.6	47.8	24.7*	12.8	12.7	-3.57*
COc1ccc(N2CCN(C(c3cc(OC)ccc3OC)c3nnnn3CC3CCCO3)CC2)cc1 (stereo not drawn)	97.4	93.0	92.5	0.7*	0.9*	-0.327
CCc1nc2scc(-c3ccccc3)c2c(=O)n1N	/	92.9	86.3	99.5	97.4	0.834
Cc1nc(SCc2c(F)cccc2Cl)c2c(=O)n(C)c(=O)n(C)c2n1	81.9	83.0	62.9	69.6	73.2	-1.41
COc1ccc(N2CCN(C(=O)COc3ccc4ccccc4c3)CC2)cc1	90.8	98.4	67.5	87.5	92.4	-0.135
O=C(ON=C1CCN(S(=O)(=O)c2ccccc2)CC1)c1ccc(F)cc1	/	/	/	95.8	99.3	-0.336
O=C1Nc2ccccc2C12Nc1ccccc1-c1nc3ccccc3n12 (stereo not drawn)	100.1	78.3	89.1	67.1	68.1	-4.8*
Cc1ccccc1OCC(O)CN1CCN(CCN2C(=O)c3cccc4cccc(c34)C2=O)CC1 (stereo not drawn)	/	/	/	30.9	41.4	/
CC(NC(=O)c1ccc(F)cc1)c1nc2ccccc2n1Cc1ccccc1F (stereo not drawn)	93.0	88.2	38.0*	78.7	84.9	-1.21
Cn1nc(-c2ccc(Cl)cc2)c2cc(C(=O)NCCCN3CCCC3)sc21	13.9*	1.7*	0.9*	1.7*	1.5*	-0.199
COCCNC(=O)c1cc2c(-c3ccc(Cl)cc3)nn(C)c2s1	73.5	68.0	67.4	61.9	61.1	1.12
CCOC(=O)CNC(=O)CNC(=O)c1ccc(OCC(C)C)cc1	82.5	89.1	53.8	96.9	91.0	1.26
CCN1CCCC1CNC(=O)c1cc2c(-c3cccc(OC)c3)nn(C)c2s1 (stereo not drawn)	70.2	47.4	59.6	4.1	2.6*	0.128
CCC(C)OC(=O)C1=C(C)OC23OC(N)=C(C#N)C12C(=O)c1ccccc13 (stereo not drawn)	93.2	87.4	90.4	96.3	88.8	-2.7*
CSc1cc(-c2ccccc2)n(Cc2c(Cl)cccc2Cl)c(=O)c1C#N	33.2*	28.9	12.1*	30.2	26.3	-1.4
O=C(N/N=C/c1ccc(COc2ccc(Br)cc2)o1)c1ccco1	/	/	/	95.6	93.8	/
Cc1cc(C(=O)Nc2c(C)n(C)n(-c3ccccc3)c2=O)c2ccccc2n1	95.2	95.7	96.7	92.6	96.7	-0.245
CCOC(=O)C1=C(C)NC(=O)NC1c1ccc(-c2ccccc2F)o1 (stereo not drawn)	/	/	/	89.0	84.8	/
SMILES	Lung fibro prol	HUVEC prolif 384	H69AR inhibit	HCT116 PTEN-null	bCat KO growth	Cav3 T inh
COc1cccc(C(=O)N/N=C/C(Br)=C/c2ccccc2)c1	/	/	/	1.7*	2.8*	/
CCOC(=O)C1=C(CSc2nc(-c3ccncc3)ccc2C#N)OC(N)=C(C#N)C1c1cccnc1 (stereo not drawn)	98.2	89.9	81.9	98.8	107.8	-4.99*
O=C(NCc1ccco1)C(c1ccco1)N(C(=O)Cn1nnc2ccccc21)c1ccc2c(c1)CCC2 (stereo not drawn)	100.9	98.8	89.8	/	/	-4.34*
C=CCc1ccccc1OCC(O)CN1CCN(CCN2C(=O)c3cccc4cccc(c34)C2=O)CC1 (stereo not drawn)	/	/	/	3.7*	2.4*	/
COc1cc(CNCCCN2CCOCC2)cc(Br)c1OCC(=O)N1CCCCC1	/	/	/	105.2	94.3	0.537
COc1ccc(-c2coc3cc4oc(=O)cc(-c5ccccc5)c4cc23)cc1F	/	/	/	2.1*	2.6*	/
O=C(Nc1ccc(F)cc1)c1ccccc1	109.6	101.4	112.5	/	98.1	0.928
Cc1nn(C)cc1C(C(=O)NC1CCCCC1)N(C(=O)Cc1cccs1)c1ccc(Cl)cc1 (stereo not drawn)	/	/	/	68.4	76.1	/
S=C(NCCc1ccccc1)NCc1cccs1	/	/	/	85.4	89.0	/
Cc1ccc(NC(=O)CN2CCCCCC2)c(Br)c1	117.0	91.7	91.6	91.6	93.1	0.539
CCOc1cccc(-c2nnc3sc(C4CCCCC4)nn23)c1	95.9	71.1	43.8	7.8	6.1*	-3.44
CCc1ccc(-c2nc(CN3CCC(C(=O)N4CCN(c5ccccc5)CC4)CC3)c(C)o2)cc1	73.7	3.5*	1.2*	2.4*	2.0*	-3.96
O=C(/C=C/c1ccccc1)NC(NC(=S)Nc1ccc(Cl)cc1)C(Cl)(Cl)Cl (stereo not drawn)	/	/	/	9.1	11.5	-7.43*
O=C(CSc1ccc2ccccc2c1)Nc1ncccn1	/	/	/	94.4	96.6	/
CCN(CC)CC#CCC(C)(c1ccccc1)c1ccccc1	/	/	/	10.0	10.0	-1.38
CC1CCCc2sc3nc(N4CCN(CCO)CC4)n4ncnc4c3c21 (stereo not drawn)	92.6	93.5	14.7*	92.2	91.8	0.226
O=c1[nH]c2cc3c(cc2cc1C(c1nnnn1C1CCCC1)N1CCCc2ccccc21)OCCO3 (stereo not drawn)	98.2	88.3	93.4	/	/	/
COc1cccc(/C=N\n2c(C)nnc2C)c1OC	/	/	/	94.8	97.6	0.0634
O=C(O)CSCCOc1ccc(OCCSCC(=O)O)cc1	/	/	/	103.4	90.7	/
O=C(NCC(c1cccs1)N1CCOCC1)c1ccccc1NS(=O)(=O)c1cc([N+](=O)[O-])ccc1Cl (stereo not drawn)	/	/	/	62.5	63.4	/
OCC[C@H]1C[C@@H](O)[C@H](O)[C@]2(CCCO2)O1	/	/	/	/	/	0.198
Cc1ccc(NC(=O)C2CC(=O)N/C(=N/N=C/c3ccco3)S2)cc1C (stereo not drawn)	/	/	/	70.3	96.1	/
Brc1csc(C=Nc2ccc3c(c2)OCCOCCOCCOCCO3)c1	/	/	/	92.5	92.6	/
